High-throughput results (PubChem BioAssay)
RBBP9 inhibitor = human RBBP9 inhibitors, primary screen, biochemical, fluorescence polarization, FP-Rh probe, HTS; Serine hydrolase RBBP9 (Homo sapiens), O75884; recombinant RBBP9; inhibition, % at 7.94 µM; hit rate 0.2% among 220,000;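 active = inhibition above the campaign mean of all tested compounds plus 3 SD, cut at about 14% in these data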;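 also: plate controls were DMSO wells with RBBP9 for no effect and wells lacking RBBP9 protein for full effect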
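Assay system: recombinant human RBBP9; Reagent: Serine-hydrolase probe FP-Rh, 375 nM pre-mixing; Doses: 7.94 µM single dose, 0.794% DMSO; Incubation: 30 min then 45 min, 25 °C; Detection: fluorescence polarization (mP), excitation 525 nm, emission 598 nm; Evaluation: percent inhibition from mP, scaled between DMSO and no-protein wells.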
eIF4E 4G PPI = eIF4E–eIF4G protein interaction inhibitors, primary screen, biochemical, uHTS, TR-FRET, eIF4GI fragment; TR-FRET eIF4E-eIF4GI(517-606) binding, 2 h; inhibition, % at 21.7 µM; hit rate 0.37% among 220,000; Eukaryotic translation initiation factor 4E (Mus musculus) + Eukaryotic translation …;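 also: 0% = full FRET control wells and 100% = background wells lacking eIF4GI fragment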
EBV gp42 block = Epstein-Barr virus gp42 inhibitors, primary screen, biochemical, uHTS, fluorescence polarization. Fluorescence polarization binding assay, mP read-out. inhibition, % (tested at 21.74 µM). hit rate 0.42% among 220,000. AID 1085, 2008; in the data active = inhibition above about 50%
Target sequence (Q1HVG2 whole entry, looked up): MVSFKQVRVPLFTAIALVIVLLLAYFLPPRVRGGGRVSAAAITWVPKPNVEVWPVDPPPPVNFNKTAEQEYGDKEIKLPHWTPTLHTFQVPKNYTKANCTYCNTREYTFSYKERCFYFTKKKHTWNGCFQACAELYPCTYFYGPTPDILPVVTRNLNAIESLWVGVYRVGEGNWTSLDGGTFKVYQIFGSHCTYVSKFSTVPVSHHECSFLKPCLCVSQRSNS
14-3-3 Bad inh = inhibitors of 14-3-3 zeta/Bad binding, primary screen, biochemical, TR-FRET, bovine 14-3-3 zeta; 14-3-3 protein zeta/delta (Bos taurus), P63103; TR-FRET 14-3-3zeta/Dy647-pBad peptide displacement, 1 h; inhibition, % at 21.7 µM; hit rate 0.71% among 220,000;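 active = inhibition above about 70%, limit read from the data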;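 also: 0% = full 14-3-3 plus peptide FRET controls and 100% = background without 14-3-3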
Target sequence (P63103 whole entry, looked up): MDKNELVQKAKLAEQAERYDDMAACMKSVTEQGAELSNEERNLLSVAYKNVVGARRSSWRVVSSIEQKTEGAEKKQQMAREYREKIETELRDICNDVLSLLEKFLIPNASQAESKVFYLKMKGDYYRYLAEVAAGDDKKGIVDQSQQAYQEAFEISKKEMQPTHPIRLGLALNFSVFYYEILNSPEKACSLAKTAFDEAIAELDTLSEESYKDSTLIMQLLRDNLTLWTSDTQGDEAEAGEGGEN
WT yeast gro inh = growth inhibition of WT strain, primary screen, mitochondrial fusion inhibitor project, WT and mutant strains, chemical genetic | mitochondrial fusion phenotypic screen | inhibition, % at 10 µM | hit rate 2.1% among 190,000; in the data active = inhibition above about 58%; tested in S. cerevisiae
NCF1 inh = p47phox/p22phox peptide binding inhibitors, primary screen, biochemical, uHTS, NADPH oxidase regulatory subunit; Neutrophil cytosol factor 1 (Homo sapiens), P14598; fluorescence polarization, 2 h; inhibition, % at 24.7 µM; hit rate 0.53% among 220,000; AID 1274, 2008;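 also: 0% = p47phox with labelled peptide and 100% = labelled peptide alone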
Numbers without * were called inactive; . = not tested or not shown; [ ] = remark or other dose. Only some compounds are listed: those with a hit (about 3.7% of all), similar ones and a draw of the others.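 The calls were made as follows, unless noted: active = inhibition above about 30% (limit read from the data); inactive = the rest.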

SMILES	RBBP9 inhibitor	eIF4E 4G PPI	EBV gp42 block	14-3-3 Bad inh	WT yeast gro inh	NCF1 inh
COCC(=O)N(C)c1nnc(-c2ccc([N+](=O)[O-])cc2)s1	-3.0	8.0	-20.3	0.8	4.3	35.0*
CC(C)NOC(=O)c1ccc(Cl)cc1	-7.4	2.5	5.5	-13.7	7.7	-8.2
NC(=O)CSc1nc2c(sc3ccccc32)c(=O)n1CCCC(=O)NCC1CCCO1 (stereo not drawn)	-3.5	11.2	-8.7	10.0	.	-1.1
Cc1cccc(NC(=S)N/N=C(\c2ccccc2)C(C)C)c1	0.6	-3.2	-23.0	-24.3	73.3*	-8.7
Cc1c2c(=O)n(-c3nc4ccccc4s3)nc-2cc(O)n1Cc1ccccc1	1.3	32.3*	-28.7	-8.3	.	-36.7
CCCN1CC=C2C(C#N)=C(N)C(C#N)(C#N)C(c3cccc(OC)c3OC)C2C1 (stereo not drawn)	-2.5	3.5	74.6*	-11.9	-8.9	-23.4
COc1ccc(CCNc2ccncn2)cc1OC	-4.2	-1.0	-25.9	57.6	-2.6	-5.3
COc1ccc(/C=C2\SC(=S)N(CCCC(=O)Nc3ccccn3)C2=O)cc1OC	-5.8	-7.4	75.9*	13.1	15.0	-160.9
Fc1ccc(C2c3cccn3CCN2C(=S)Nc2cccc(F)c2)cc1 (stereo not drawn)	-7.1	-7.4	-4.7	-15.4	79.8*	-14.1
Cc1cc2nc3c(=O)n(CCc4ccccc4)c(=O)[nH]c3nc2cc1N	-3.1	-1.9	157.6*	-10.9	.	-18.6
C=C(C)C1Cc2c(C)nn(-c3cccc4cccnc34)c2C1 (stereo not drawn)	-10.7	1.2	-24.5	-4.8	.	-9.0
CC(C)n1cnc2cc(NCc3ccccc3O)ccc21	5.2	5.0	-4.4	5.6	.	-8.5
O=C(c1ccco1)N1CCN(C(=O)c2cc(-c3ccccc3)nc3ccccc23)CC1	-0.9	7.9	6.3	-6.8	-14.2	-3.5
COC(=O)c1ccc(-c2ccco2)n1Cc1cc(C)ccc1C	-12.0	-2.1	-24.2	-3.4	0.8	2.6
CC(C)OP(=O)(c1ccc(N(C)C)cc1)C(O)c1cccnc1 (stereo not drawn)	-16.8	3.1	-5.4	-3.2	.	1.9
O=[N+]([O-])c1cc(C(F)(F)F)ccc1NCCc1c[nH]c2ccc(O)cc12	-3.6	6.5	8.5	-8.9	78.5*	3.8
Oc1ccccc1C1CC(c2cccs2)=NC(c2ccc(Cl)cc2)N1 (stereo not drawn)	-7.8	1.1	-2.3	13.6	73.1*	-3.5
O=S(Cc1ccc(Br)cc1)Cc1nnc(SCc2ccc(Br)cc2)n1-c1ccccc1 (stereo not drawn)	-4.9	-5.3	-4.1	3.9	82.1*	-1.0
O=[N+]([O-])c1cc(C(F)(F)F)ccc1NCCc1c[nH]c2ccccc12	7.1	3.3	-10.3	-3.9	61.9*	4.2
CC1=CC2=NC(=O)/C(=C\c3cc(C)n(-c4cccc(Cl)c4)c3C)C(=N)N2O1	-7.7	0.3	6.9	-2.1	9.2	-42.2
CCN(CC)C(=S)SCC(=O)Nc1ncc2c(n1)CCCC2=O	-11.1	-0.1	-12.5	0.9	.	-3.3
CSC1=NSC2=NC(=O)/C(=C/c3coc4ccc(O)cc4c3=O)C(=N)N12	-3.9	13.7	62.8*	31.6	1.3	-54.0
COc1ccc(-c2nnc(NC(=O)c3ccc(S(=O)(=O)N4CCc5ccccc5C4)cc3)o2)cc1	-13.3	-26.1	2.3	-11.7	-9.9	5.0
CCOC(=O)Nc1ccc2c(c1)N(C(=O)CCN1CCN3CCCC3C1)c1ccccc1CC2 (stereo not drawn)	1.6	-4.9	-6.3	61.6	-20.2	-7.6
CC1(C)c2cc(Cl)ccc2-n2c1cc(O)c(-c1ccccc1)c2=O	-7.4	70.5*	-2.7	1.0	.	-19.4
